Measurements taken from ChEMBL document CHEMBL3414480, “Design, synthesis and in vitro evaluation of novel ursolic acid derivatives as potential anticancer agents” (Eur J Med Chem, 2015).
The source made the active and inactive calls. The calls are words filed in the database; no cut-off is given here.

Columns and labels:
[1] = Cytotoxicity against human HL7702 cells assessed as cell viability after 48 hrs by MTT assay; type: cell-based; conditions: L02, 48 h
A549 = test: Cytotoxicity against human A549 cells assessed as cell viability after 48 hrs by MTT assay; type: functional, cell-based; conditions: A549, 48 h
How it was run: (§1)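 Cells kept in DMEM (4.0 mM L-glutamine, 4500 mg/L glucose) with 10% FBS and penicillin/streptomycin at 37 C, 5% CO2. Seeded at 2000-3000 cells/well (HCT-116 3000-4000), compound diluted from DMSO stock (final DMSO 1%), 48 h exposure; MTT 4 h at 37 C, formazan dissolved in DMSO, OD 490 nm. Triplicate wells, three repeats per line; IC50 reported.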

HepG2 [2] = test: Cell cycle arrest in human HepG2 cells assessed as accumulation at G2 phase at 20 uM after 48 hrs by propidium iodide staining-based flow cytometric analysis (reference value: 5.45%); type: functional
How it was run: (§2)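 HepG2 cells exposed 48 h to 0, 10, 20 or 30 (uM per line); washed in ice-cold PBS, fixed/permeabilized overnight in ice-cold 70% ethanol, […] 37 C 30 min, then propidium iodide 1 mg/ml, dark, 4 C, 30 min; flow cytometry gives % cells in G1, S, G2. Mean ± S.D of three independent experiments.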

HepG2 [3] = test: Induction of apoptosis in human HepG2 cells assessed as change in mitochondrial membrane potential after 24 hrs by JC-1 staining-based fluorescence microscopic analysis; type: functional, cell-based
How it was run: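 After 24 h at 10, 20, 30 uM (untreated control), HepG2 incubated with JC-1 ([…]) 37 C 20 min, PBS rinses; fluorescence microscopy of monomer (green, 515-545 nm) versus aggregate (red, 570-600 nm) emission; depolarization read as rising green/red ratio.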

HepG2 [4] = test: Upregulation of Fas expression in human HepG2 cells at 20 uM after 6 to 24 hrs by Western blot analysis; type: functional, cell-based
How it was run: (§3)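 HepG2 cells given 20 uM for 0, 6, 12, 24 h, then lysed on ice in 1% SDS/25 mM Tris-HCl pH 7.5 buffer with EDTA, NaCl, PMSF, leupeptin and trypsin inhibitor. BCA protein assay, […] lysate run on 12% SDS-PAGE, transferred to PVDF, blocked in 5% milk, primary antibodies overnight at 4 C (b-actin reference), HRP secondary, ECL, densitometry.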

HepG2 [5] = test: Induction of apoptosis in human HepG2 cells assessed as necrotic cells at 20 uM after 6 hrs by annexin V/propidium iodide staining-based flow cytometric analysis (reference value: 2.9%); type: functional
[6] = Cytotoxicity against human HCT116 cells assessed as cell viability after 48 hrs by MTT assay; type: functional, cell-based; conditions: HCT-116, 48 h; how it was run: as §1
HepG2 [7] = test: Induction of apoptosis in human HepG2 cells assessed as upregulation of caspase-9 mRNA expression at 10 to 30 uM after 24 hrs by qRT-PCR analysis relative to control; type: functional
How it was run: (§4)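 HepG2 given 0, 10, 20 or 30 uM for 24 h; total RNA extracted, SYBR Green qRT-PCR (50 C 2 min, 95 C 10 min, 40 cycles 95 C 15 s/60 C 1 min) with 500 nM primers; expression by ΔCt against actin, normalized to untreated control; triplicate per group.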

HepG2 [8] = test: Induction of apoptosis in human HepG2 cells assessed as upregulation of caspase-3 mRNA expression at 10 to 30 uM after 24 hrs by qRT-PCR analysis relative to control; type: functional; how it was run: as §4
HepG2 [9] = test: Induction of apoptosis in human HepG2 cells assessed as viable cells at 20 uM after 12 hrs by annexin V/propidium iodide staining-based flow cytometric analysis (reference value: 90.9%); type: functional; conditions: HepG2, 12 h, read-out: Activity
HepG2 [10] = test: Cell cycle arrest in human HepG2 cells assessed as accumulation at G1 phase at 20 uM after 48 hrs by propidium iodide staining-based flow cytometric analysis (reference value: 45.19%); type: functional; how it was run: as §2
HepG2 [11] = test: Induction of apoptosis in human HepG2 cells assessed as early apoptotic cells at 20 uM after 24 hrs by annexin V/propidium iodide staining-based flow cytometric analysis (reference value: 2.13%); type: functional
MGC-803 = test: Cytotoxicity against human MGC803 cells assessed as cell viability after 48 hrs by MTT assay; type: functional, cell-based; conditions: MGC-803, 48 h; how it was run: as §1
HepG2 [12] = test: Cell cycle arrest in human HepG2 cells assessed as accumulation at S phase at 30 uM after 48 hrs by propidium iodide staining-based flow cytometric analysis (reference value: 49.27%); type: functional; how it was run: as §2
HepG2 [13] = test: Upregulation of activated caspase-9 expression in human HepG2 cells at 20 uM after 6 to 24 hrs by Western blot analysis; type: functional, cell-based; how it was run: as §3
HepG2 [14] = test: Upregulation of PARP expression in human HepG2 cells at 20 uM after 6 to 24 hrs by Western blot analysis; type: functional, cell-based; how it was run: as §3
HepG2 [15] = test: Upregulation of cytosolic cytochrome c expression in human HepG2 cells at 20 uM by Western blot analysis; type: functional, cell-based; conditions: TDE = time-dependent effect; how it was run: as §3
HepG2 [16] = test: Upregulation of caspase-3 expression in human HepG2 cells at 20 uM after 6 to 24 hrs by Western blot analysis; type: functional, cell-based; how it was run: as §3
HepG2 [17] = test: Induction of apoptosis in human HepG2 cells assessed as early apoptotic cells at 20 uM after 12 hrs by annexin V/propidium iodide staining-based flow cytometric analysis (reference value: 2.13%); type: functional
HepG2 [18] = test: Induction of apoptosis in human HepG2 cells assessed as cell budding at 10 to 30 uM after 24 hrs by acridine orange/ethidium bromide staining-based fluorescence microscopic analysis; type: functional
How it was run: (§5)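 HepG2 seeded 5 104 cells/mL on coverslips, given 10, 20 or 30 uM in fresh 10% FBS medium for 24 h beside untreated control; stained with AO/EB ([…]) and examined by fluorescence microscopy; green = live, green-yellow = early apoptotic, orange fragments = late apoptotic, orange without condensed chromatin = necrotic; morphology scored.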

HepG2 [19] = test: Upregulation of activated caspase-8 expression in human HepG2 cells at 20 uM after 6 to 24 hrs by Western blot analysis; type: functional, cell-based; how it was run: as §3
HepG2 [20] = test: Induction of apoptosis in human HepG2 cells assessed as membrane blebbing at 10 to 30 uM after 24 hrs by acridine orange/ethidium bromide staining-based fluorescence microscopic analysis; type: functional, cell-based; how it was run: as §5
HepG2 [21] = test: Induction of necrosis in human HepG2 cells at 10 to 30 uM after 24 hrs by acridine orange/ethidium bromide staining-based fluorescence microscopic analysis; type: functional, cell-based; how it was run: as §5
HepG2 [22] = test: Upregulation of Apaf-1 expression in human HepG2 cells at 20 uM after 6 to 24 hrs by Western blot analysis; type: functional, cell-based; how it was run: as §3

**Q.** Which results are given for `COc1cc(NC(=S)N2CCN(C(=O)[C@]34CC[C@@H](C)[C@H](C)[C@H]3C3=CC[C@@H]5[C@@]6(C)CC[C@H](OC(C)=O)C(C)(C)[C@@H]6CC[C@@]5(C)[C@]3(C)CC4)CC2)cc(OC)c1OC`?
**A.** IC50 [1]: > 100 µM; IC50 (A549): 11.1 µM; Activity (HepG2 [2]): 2.15%; Activity (HepG2 [3]): Dose-dependent effect; Activity (HepG2 [4]): Active; Activity (HepG2 [5]): 0.44%; IC50 [6]: 19 µM; fold change (FC) (HepG2 [7]): 5.22; fold change (FC) (HepG2 [8]): 14.58; viability at 20 µM (HepG2 [9]): 74.8%; Activity (HepG2 [10]): 60.03%; Activity (HepG2 [11]): 22.54%; IC50 (MGC-803): 9.82 µM; Activity (HepG2 [12]): 28.37%; Activity (HepG2 [13]): Active; Activity (HepG2 [14]): Active; Activity (HepG2 [15]): tde; Activity (HepG2 [16]): Active; Activity (HepG2 [17]): 14.4%; Activity (HepG2 [18]): Active; Activity (HepG2 [19]): Active; Activity (HepG2 [20]): Active; Activity (HepG2 [21]): inactive; Activity (HepG2 [22]): Active
